Source: ChEMBL document CHEMBL3870325 (Bioorg Med Chem, 2017)

What was measured:
cells [1] = format: functional, cell-based; settings: Homo sapiens, BT-474, 48 h
cells [2] = format: functional, cell-based; settings: Homo sapiens, A549, 48 h
Histone deacetylase 1 = Histone deacetylase 1 (Homo sapiens, UniProt Q13547); experiment: Inhibition of HDAC1 (unknown origin) using acetylated peptide substrate preincubated for 15 mins followed by substrate addition measured after 60 mins by fluorescence analysis
[3] = target: Epidermal growth factor receptor (Homo sapiens, UniProt P00533)
[4] = target: T1, Protein deacetylase HDAC6 (Homo sapiens, UniProt Q9UBN7); experiment: Inhibition of HDAC6 (unknown origin) using acetylated peptide substrate preincubated for 15 mins followed by substrate addition measured after 60 mins by fluorescence analysis
T1 sequence (Q9UBN7 whole entry): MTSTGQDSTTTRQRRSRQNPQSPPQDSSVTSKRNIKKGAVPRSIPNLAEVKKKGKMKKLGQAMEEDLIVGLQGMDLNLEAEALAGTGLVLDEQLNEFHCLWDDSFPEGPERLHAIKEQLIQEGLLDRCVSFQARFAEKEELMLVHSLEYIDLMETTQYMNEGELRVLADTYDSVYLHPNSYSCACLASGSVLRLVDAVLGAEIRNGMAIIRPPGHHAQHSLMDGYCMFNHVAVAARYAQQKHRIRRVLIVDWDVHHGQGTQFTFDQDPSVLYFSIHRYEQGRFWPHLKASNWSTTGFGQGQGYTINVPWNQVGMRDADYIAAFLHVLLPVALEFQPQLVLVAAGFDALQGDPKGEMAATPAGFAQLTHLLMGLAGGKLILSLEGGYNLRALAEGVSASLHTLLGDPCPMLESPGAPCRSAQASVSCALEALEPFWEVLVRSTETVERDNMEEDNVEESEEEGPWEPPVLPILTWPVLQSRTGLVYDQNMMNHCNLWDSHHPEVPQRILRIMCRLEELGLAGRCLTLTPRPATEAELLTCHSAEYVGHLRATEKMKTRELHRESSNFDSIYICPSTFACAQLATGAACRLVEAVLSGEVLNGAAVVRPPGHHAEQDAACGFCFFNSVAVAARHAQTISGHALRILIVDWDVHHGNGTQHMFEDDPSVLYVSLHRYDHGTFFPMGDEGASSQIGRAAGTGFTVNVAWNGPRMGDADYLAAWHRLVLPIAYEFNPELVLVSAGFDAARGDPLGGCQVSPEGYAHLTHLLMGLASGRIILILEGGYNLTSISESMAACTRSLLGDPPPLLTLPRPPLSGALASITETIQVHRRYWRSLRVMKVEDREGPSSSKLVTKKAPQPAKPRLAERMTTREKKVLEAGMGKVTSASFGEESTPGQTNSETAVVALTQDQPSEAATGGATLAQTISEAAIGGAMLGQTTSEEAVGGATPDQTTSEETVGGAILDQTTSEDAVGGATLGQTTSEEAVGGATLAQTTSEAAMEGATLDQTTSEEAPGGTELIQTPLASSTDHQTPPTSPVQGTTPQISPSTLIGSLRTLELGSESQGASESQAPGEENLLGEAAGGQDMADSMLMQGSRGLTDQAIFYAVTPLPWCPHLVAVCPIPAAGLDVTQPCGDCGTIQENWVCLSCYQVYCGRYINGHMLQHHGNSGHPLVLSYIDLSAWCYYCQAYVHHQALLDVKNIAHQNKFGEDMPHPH

[5] = target: Receptor tyrosine-protein kinase erbB-2 (Homo sapiens, UniProt P04626); experiment: Inhibition of HER2 (unknown origin) assessed as remaining ATP level measured after 15 mins by luminescence analysis
How it was run: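 Kinase run as a contracted HTRF assay. Compounds in 3-fold dilution in 2.5% DMSO/kinase buffer, mixed with kinase and substrate, preincubated 15 min at RT. ATP added to start, reaction 30 min at RT. Stopped with Streptavidin-XL665 plus europium-cryptate TK antibody (1:100). Excitation 320 nm, 665/615 nm emission ratio. IC50 from inhibition curves, results from 2 assays.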

cells [6] = settings: Homo sapiens, A-431, 48 h
cells [7] = settings: Homo sapiens, SK-BR-3, 48 h
cells [8] = settings: Homo sapiens, NCI-H1975, 48 h

Sequence of Receptor tyrosine-protein kinase erbB-2 (P04626 whole entry): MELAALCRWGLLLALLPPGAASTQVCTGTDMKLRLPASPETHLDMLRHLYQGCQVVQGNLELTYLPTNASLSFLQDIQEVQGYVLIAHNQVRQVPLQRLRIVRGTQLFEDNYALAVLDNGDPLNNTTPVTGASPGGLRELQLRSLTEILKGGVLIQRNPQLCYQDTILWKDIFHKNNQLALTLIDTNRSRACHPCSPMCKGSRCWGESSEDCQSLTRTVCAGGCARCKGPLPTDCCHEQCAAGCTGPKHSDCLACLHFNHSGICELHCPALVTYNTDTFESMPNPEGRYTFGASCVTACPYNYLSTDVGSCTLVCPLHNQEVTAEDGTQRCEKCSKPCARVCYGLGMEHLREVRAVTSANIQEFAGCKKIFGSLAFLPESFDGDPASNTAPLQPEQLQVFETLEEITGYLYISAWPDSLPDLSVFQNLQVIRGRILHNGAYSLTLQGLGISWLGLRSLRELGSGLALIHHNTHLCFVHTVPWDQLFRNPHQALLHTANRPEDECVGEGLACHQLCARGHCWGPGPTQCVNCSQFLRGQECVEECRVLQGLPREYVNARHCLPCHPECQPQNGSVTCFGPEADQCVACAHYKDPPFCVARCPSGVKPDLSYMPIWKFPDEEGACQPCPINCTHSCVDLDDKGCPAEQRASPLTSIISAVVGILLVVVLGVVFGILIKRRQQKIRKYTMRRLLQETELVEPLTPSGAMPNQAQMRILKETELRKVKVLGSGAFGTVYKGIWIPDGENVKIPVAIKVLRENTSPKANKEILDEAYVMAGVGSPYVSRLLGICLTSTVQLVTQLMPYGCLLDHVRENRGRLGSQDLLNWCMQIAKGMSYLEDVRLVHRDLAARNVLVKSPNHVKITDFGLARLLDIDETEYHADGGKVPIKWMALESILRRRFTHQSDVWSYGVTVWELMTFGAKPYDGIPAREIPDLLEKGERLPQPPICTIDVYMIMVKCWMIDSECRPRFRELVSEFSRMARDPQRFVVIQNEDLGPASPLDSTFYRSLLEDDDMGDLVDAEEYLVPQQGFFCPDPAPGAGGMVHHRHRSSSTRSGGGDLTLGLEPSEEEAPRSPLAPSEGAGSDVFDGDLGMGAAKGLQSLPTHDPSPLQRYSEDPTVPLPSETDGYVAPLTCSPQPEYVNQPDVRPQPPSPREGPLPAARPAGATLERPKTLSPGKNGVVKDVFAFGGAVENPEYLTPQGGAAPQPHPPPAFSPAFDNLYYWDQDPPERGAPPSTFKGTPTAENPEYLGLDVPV
Sequence of Epidermal growth factor receptor (P00533 whole entry): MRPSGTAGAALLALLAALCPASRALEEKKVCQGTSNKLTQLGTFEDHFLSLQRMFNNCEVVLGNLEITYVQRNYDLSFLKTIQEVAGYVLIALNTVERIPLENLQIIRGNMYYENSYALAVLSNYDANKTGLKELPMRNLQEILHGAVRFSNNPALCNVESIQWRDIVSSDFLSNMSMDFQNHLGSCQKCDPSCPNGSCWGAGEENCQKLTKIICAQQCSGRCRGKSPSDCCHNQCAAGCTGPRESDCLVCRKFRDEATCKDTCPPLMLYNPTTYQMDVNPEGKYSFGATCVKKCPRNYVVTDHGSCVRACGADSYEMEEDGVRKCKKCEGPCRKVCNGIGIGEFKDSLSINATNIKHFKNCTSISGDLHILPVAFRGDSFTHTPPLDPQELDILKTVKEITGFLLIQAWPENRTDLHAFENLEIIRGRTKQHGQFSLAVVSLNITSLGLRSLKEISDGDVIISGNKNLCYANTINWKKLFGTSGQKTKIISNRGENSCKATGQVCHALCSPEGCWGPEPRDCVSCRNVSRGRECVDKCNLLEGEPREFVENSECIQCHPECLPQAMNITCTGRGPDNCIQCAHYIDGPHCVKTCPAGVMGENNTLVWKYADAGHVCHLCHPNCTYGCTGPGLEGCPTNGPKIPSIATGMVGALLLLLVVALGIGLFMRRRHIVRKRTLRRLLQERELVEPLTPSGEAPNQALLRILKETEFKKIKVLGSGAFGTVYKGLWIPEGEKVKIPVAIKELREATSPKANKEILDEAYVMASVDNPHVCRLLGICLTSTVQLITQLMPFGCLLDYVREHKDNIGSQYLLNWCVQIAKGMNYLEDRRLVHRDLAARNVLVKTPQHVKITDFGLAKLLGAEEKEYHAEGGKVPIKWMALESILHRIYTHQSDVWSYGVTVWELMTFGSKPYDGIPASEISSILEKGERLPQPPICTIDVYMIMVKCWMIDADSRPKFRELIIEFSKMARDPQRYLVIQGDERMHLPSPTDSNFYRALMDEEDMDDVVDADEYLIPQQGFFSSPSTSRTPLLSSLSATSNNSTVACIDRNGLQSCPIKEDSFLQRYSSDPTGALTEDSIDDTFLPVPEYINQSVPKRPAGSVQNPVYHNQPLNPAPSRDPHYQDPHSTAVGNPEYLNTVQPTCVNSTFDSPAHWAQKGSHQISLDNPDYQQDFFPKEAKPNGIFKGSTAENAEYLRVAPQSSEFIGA
Sequence of Histone deacetylase 1 (Q13547 whole entry): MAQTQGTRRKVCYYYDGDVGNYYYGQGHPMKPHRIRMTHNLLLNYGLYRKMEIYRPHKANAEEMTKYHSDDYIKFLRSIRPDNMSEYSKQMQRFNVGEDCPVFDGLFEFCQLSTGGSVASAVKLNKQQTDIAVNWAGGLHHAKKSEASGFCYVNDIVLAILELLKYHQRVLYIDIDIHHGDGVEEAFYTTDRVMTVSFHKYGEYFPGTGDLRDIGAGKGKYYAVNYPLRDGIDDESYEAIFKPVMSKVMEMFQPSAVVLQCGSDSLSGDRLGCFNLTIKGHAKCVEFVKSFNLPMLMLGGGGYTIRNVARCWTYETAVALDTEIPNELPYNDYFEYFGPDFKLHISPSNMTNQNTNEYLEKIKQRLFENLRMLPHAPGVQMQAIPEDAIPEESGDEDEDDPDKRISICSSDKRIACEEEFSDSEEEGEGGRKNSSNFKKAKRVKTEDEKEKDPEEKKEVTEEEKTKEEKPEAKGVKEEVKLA

Row | Compound | IC50 (cells [1]) [nM] | IC50 (cells [2]) [nM] | IC50 (Histone deacetylase 1) [nM] | IC50 [3] [nM] | IC50 [4] [nM] | IC50 [5] [nM] | IC50 (cells [6]) [nM] | IC50 (cells [7]) [nM] | IC50 (cells [8]) [nM]
1 | COc1cc(Nc2ncnc3ccc(-c4cn(CCCCCC(=O)NO)nn4)cc23)ccc1Oc1ccccc1 | 23600 | 43400 | 26.6 | 5.8 | 18.5 | > 1000 |  |  | 
2 | O=C(CCCCCn1cc(-c2ccc3ncnc(Nc4ccc(F)c(Cl)c4)c3c2)nn1)NO | 26000 | > 50000 | 7 | 0.65 | 9.5 | 166 |  |  | 
3 | O=C(CCCCCn1cc(-c2ccc3ncnc(Nc4cccc(Cl)c4F)c3c2)nn1)NO | > 50000 | > 50000 | 1.4 | 0.27 | 4.1 | 386 |  |  | 
4 | Cc1ccc(Oc2ccc(Nc3ncnc4ccc(-c5cn(CCCCCC(=O)NO)nn5)cc34)cc2C)cn1 | 14600 | 8460 | 6.9 | 6.4 | 12.9 | > 1000 |  |  | 
5 | COc1cc(Nc2ncnc3ccc(-c4cn(CCCCCCC(=O)NO)nn4)cc23)ccc1Oc1ccccc1 | 4950 | 13500 | 12.8 | 11.6 | 16 | > 1000 |  |  | 

The next compounds have a lower IC50 (cells [1]) than those just listed; values first:

Row | IC50 (cells [1]) [nM] | IC50 (cells [2]) [nM] | IC50 (Histone deacetylase 1) [nM] | IC50 [3] [nM] | IC50 [4] [nM] | IC50 [5] [nM] | IC50 (cells [6]) [nM] | IC50 (cells [7]) [nM] | IC50 (cells [8]) [nM] | Compound
6 | 3630 | 510 | 2.6 | 0.69 | 8.4 | 177 | 1950 | 1270 | 8760 | O=C(CCCCCCn1cc(-c2ccc3ncnc(Nc4ccc(F)c(Cl)c4)c3c2)nn1)NO
7 | 2240 | 3680 | 8.3 | 4.2 | 19.5 | 16.4 |  |  |  | O=C(CCCCCCn1cc(-c2ccc3ncnc(Nc4ccc(OCc5cccc(F)c5)c(Cl)c4)c3c2)nn1)NO
8 | 2200 | > 50000 | 38.6 | 1.9 | 94.2 | 193 |  |  |  | O=C(CCCCCn1cc(-c2ccc3ncnc(Nc4ccc(OCc5cccc(F)c5)c(Cl)c4)c3c2)nn1)NO
